Data as given in BindingDB's records for doi:10.1021/jm4005048 (Northwestern University, 2013).

The compounds below were run against Voltage-dependent L-type calcium channel subunit alpha-1C (Oryctolagus cuniculus, UniProt P15381) (assay: Antagonist activity at rabbit CaV1.2alpha1C transfected in HEK293 cells by FLIPR assay).
How it was run: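 HEK293 cells stably transfected with rabbit CaV1.2α1C cDNA, plated at 4 × 10⁴ cells/well and cultured 4 days in DMEM with 10% FBS. Calcium influx is read on a FLIPR Tetra with a Fluo-8 no-wash calcium dye.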

Chain of Voltage-dependent L-type calcium channel subunit alpha-1C (P15381 whole entry): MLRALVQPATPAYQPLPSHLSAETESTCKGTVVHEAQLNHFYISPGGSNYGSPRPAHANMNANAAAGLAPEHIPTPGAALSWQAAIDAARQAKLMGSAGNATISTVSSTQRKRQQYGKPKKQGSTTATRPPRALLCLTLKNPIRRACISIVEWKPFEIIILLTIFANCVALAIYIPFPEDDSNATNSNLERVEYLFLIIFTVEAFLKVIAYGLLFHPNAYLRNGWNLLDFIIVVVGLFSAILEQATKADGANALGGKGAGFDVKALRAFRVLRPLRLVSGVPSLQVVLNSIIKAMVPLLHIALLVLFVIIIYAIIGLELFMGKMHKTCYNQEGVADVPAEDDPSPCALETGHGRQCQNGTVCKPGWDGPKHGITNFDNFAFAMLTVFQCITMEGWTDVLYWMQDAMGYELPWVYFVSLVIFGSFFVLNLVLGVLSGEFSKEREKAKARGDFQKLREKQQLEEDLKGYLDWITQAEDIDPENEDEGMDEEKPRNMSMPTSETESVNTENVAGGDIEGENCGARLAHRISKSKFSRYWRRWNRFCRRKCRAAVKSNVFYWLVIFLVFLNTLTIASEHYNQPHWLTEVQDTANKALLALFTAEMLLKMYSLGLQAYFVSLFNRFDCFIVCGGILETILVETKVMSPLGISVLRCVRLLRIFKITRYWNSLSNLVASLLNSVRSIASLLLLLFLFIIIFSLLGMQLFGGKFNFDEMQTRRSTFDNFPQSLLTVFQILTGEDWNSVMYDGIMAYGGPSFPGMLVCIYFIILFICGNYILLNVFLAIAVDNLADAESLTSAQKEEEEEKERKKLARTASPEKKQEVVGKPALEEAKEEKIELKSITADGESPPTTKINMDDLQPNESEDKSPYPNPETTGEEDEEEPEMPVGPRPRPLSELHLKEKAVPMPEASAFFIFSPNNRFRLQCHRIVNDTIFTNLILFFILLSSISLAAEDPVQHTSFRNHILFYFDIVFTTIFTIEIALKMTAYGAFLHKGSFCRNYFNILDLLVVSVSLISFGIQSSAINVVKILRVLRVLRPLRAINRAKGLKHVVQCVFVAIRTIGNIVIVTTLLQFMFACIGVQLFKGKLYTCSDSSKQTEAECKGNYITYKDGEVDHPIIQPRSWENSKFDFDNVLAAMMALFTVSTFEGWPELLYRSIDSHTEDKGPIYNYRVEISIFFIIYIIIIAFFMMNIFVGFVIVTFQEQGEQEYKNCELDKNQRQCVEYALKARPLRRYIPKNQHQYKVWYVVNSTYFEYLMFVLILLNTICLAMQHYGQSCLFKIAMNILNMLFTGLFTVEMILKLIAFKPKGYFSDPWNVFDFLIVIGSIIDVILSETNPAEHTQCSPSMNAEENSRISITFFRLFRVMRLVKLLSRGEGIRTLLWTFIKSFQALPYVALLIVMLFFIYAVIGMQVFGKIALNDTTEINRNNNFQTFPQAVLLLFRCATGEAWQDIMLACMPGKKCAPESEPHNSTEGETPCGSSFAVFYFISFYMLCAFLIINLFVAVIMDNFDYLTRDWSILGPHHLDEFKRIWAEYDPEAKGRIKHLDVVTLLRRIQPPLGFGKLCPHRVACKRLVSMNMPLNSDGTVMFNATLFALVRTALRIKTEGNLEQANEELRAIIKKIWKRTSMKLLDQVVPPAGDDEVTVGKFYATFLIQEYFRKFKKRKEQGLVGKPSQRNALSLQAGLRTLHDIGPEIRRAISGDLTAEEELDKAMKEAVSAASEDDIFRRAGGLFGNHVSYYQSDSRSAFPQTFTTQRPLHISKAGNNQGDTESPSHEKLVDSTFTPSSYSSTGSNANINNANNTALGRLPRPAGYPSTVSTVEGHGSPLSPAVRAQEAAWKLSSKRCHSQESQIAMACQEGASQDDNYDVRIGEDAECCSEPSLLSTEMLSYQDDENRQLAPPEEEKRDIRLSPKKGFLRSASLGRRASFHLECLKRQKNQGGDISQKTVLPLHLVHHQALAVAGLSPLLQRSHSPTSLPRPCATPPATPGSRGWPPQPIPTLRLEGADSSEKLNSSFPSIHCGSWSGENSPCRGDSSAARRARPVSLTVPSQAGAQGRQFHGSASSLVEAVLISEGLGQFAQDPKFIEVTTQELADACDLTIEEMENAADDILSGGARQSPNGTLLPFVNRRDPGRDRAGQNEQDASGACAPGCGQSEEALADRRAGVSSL

Compound	IC50 [µM]
O=c1cc(O)n(-c2cccc(C(F)(F)F)c2)c(=O)n1C1CCCC1	> 100
CCOC(=O)[C@@H]1CCC[C@@H]1n1c(=O)cc(O)n(CCc2cccc(Cl)c2)c1=O	12.6
C[C@@H](C1CCCCC1)n1c(=O)cc(O)n(CCc2ccc(Cl)cc2)c1=O	> 100
O=c1cc(O)n(CCc2cccc(C(F)(F)F)c2)c(=O)n1[C@@H]1C[C@@H]2CC[C@H]1C2	100
COC(=O)[C@H](Cc1ccccc1)n1c(O)cc(=O)n(C2CCCC2)c1=O	> 100
CC1(C)[C@@H]2CC[C@@]1(C)[C@@H](n1c(=O)cc(O)n(CCc3ccc(Cl)cc3)c1=O)C2	> 100
CC1(C)[C@@H]2CC[C@@]1(C)[C@@H](n1c(=O)cc(O)n(CCc3cccc(Cl)c3)c1=O)C2	> 100
O=c1cc(O)n(CCc2cccc(Cl)c2)c(=O)n1C1CCCC1	> 100
CC(C)(Cn1c(O)cc(=O)n(C2CCCC2)c1=O)c1cccc(Cl)c1	12.6
C[C@H](C1CCCCC1)n1c(=O)cc(O)n(CCc2ccc(Cl)cc2)c1=O	> 100
C[C@H]1[C@H](n2c(=O)cc(O)n(CCc3ccc(Cl)cc3)c2=O)C[C@@H]2C[C@H]1C2(C)C	> 100
C[C@@H](C1CCCCC1)n1c(=O)cc(O)n(CCc2cccc(Cl)c2)c1=O	> 100
O=C(O)[C@H]1CC[C@@H](n2c(=O)cc(O)n(CCc3cccc(Cl)c3)c2=O)C1	> 100
O=c1cc(O)n(CCC(c2ccccc2)c2ccccc2)c(=O)n1C1CCCC1	4.7
C[C@H](C1CCCCC1)n1c(=O)cc(O)n(CCc2cccc(Cl)c2)c1=O	> 100
O=c1cc(O)n(CCc2ccc(Cl)cc2)c(=O)n1C[C@H]1CCCO1	> 100
O=c1cc(O)n(CCc2cccc(Cl)c2)c(=O)n1[C@@H]1C[C@@H]2CC[C@H]1C2	> 100
C[C@H](c1cccc2ccccc12)n1c(O)cc(=O)n(CCc2cccc(Cl)c2)c1=O	10
O=c1cc(O)n(CCc2cccc(C(F)(F)F)c2)c(=O)n1[C@H]1C[C@H]2CC[C@@H]1C2	> 100
O=c1cc(O)n(CCc2cccc(Cl)c2)c(=O)n1[C@H]1C[C@H]2CC[C@@H]1C2	> 100
O=c1cc(O)n(CCc2ccc(Cl)cc2)c(=O)n1[C@H]1C[C@H]2CC[C@@H]1C2	100
C[C@@H]1[C@@H](n2c(=O)cc(O)n(CCc3cccc(Cl)c3)c2=O)C[C@H]2C[C@@H]1C2(C)C	> 100
C[C@@H]1CCC[C@@H]1n1c(=O)cc(O)n(CCc2ccc(Cl)cc2)c1=O	5.1
O=c1cc(O)n(CC2(c3ccc(Cl)cc3)CC2)c(=O)n1C1CCCC1	> 100
C[C@H]1CCC[C@H]1n1c(=O)cc(O)n(CCc2ccc(Cl)cc2)c1=O	10
CC1(C)CCC[C@H]1n1c(=O)cc(O)n(CCc2cccc(Cl)c2)c1=O	4.7
C[C@H]1[C@H](n2c(=O)cc(O)n(CCc3cccc(Cl)c3)c2=O)C[C@@H]2C[C@H]1C2(C)C	> 100
CC(Cn1c(O)cc(=O)n(C2CC3CCC2C3)c1=O)c1cccc(Cl)c1 (stereo not given)	5.1
O=c1cc(O)n(CCc2cccc(Cl)c2)c(=O)n1[C@H]1CCC[C@@H]1O	> 100
CC1(C)[C@@H]2CC[C@H](Cn3c(=O)cc(O)n(CCc4ccc(Cl)cc4)c3=O)[C@H]1C2	> 100
